SMILES strings stand for the structures.

MIC and Ratio data for seven molecules are collected here from ChEMBL document CHEMBL3091318, “Potent and broad-spectrum antibacterial activity of indole-based bisamidine antibiotics: synthesis and SAR of novel analogs of MBX 1066 and MBX 1090” (2013).

Common to all, as to assay type: functional
The subject of assay [1] is Escherichia coli. Put plainly: Antimicrobial activity against TolC efflux-deficient Escherichia coli K-12 after 16 to 20 hrs by broth microdilution method. Put shortly: (§1)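 CLSI broth microdilution. Log-phase cultures grown in cation-adjusted Mueller–Hinton broth and seeded at 1×10^5 CFU/mL. Plates incubated at 37 °C with shaking for 16–20 h. DMSO stocks of compound were diluted into medium to 1% DMSO final. Growth was read as OD600. MIC (μg/ml) is the lowest concentration with no apparent growth, averaged over at least 3 assays.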
In general terms: Dilution methods test growth across graded concentrations, often in twofold steps.

The subject of assay [2] is Escherichia coli. Put plainly: Antimicrobial activity against efflux pump-positive Escherichia coli K-12 after 16 to 20 hrs by broth microdilution method. Put shortly: as §1
The test system of assay [3] is Pseudomonas aeruginosa. Put plainly: Antimicrobial activity against efflux pump mexAB-oprM-deficient Pseudomonas aeruginosa PAO1 after 16 to 20 hrs by broth microdilution method. Put shortly:
as §1

Assay [4] deals with Enterococcus faecalis. Put plainly: Antimicrobial activity vancomycin-resistant Enterococcus faecalis ATCC 51575 after 16 to 20 hrs by broth microdilution method. Put shortly:
(§2)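 CLSI broth microdilution. Log-phase cultures in cation-adjusted Mueller–Hinton broth were seeded at 1×10^5 CFU/mL and incubated at 37 °C with shaking for 16–20 h. Compounds were diluted from DMSO stocks to a final 1% DMSO. Growth was read as OD600, and MIC was taken as the lowest concentration with no apparent growth. At least 3 runs were done, and the average MIC is reported in μg/ml.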

In assay [5] the test system is Staphylococcus aureus. Briefly: Antimicrobial activity against Staphylococcus aureus ATCC 25923 after 16 to 20 hrs by broth microdilution method. Put shortly:
as §2

Assay [6] concerns Staphylococcus aureus. Briefly: Antimicrobial activity methicillin-resistant against Staphylococcus aureus clinical isolate 1094 after 16 to 20 hrs by broth microdilution method.
Assay [7] concerns Enterococcus faecalis. Put plainly: Antimicrobial activity Enterococcus faecalis ATCC 29212 after 16 to 20 hrs by broth microdilution method. Put shortly:
as §1

Assay [8] has as its system Bacillus anthracis. Put plainly: Antimicrobial activity against Bacillus anthracis Sterne after 16 to 20 hrs by broth microdilution method. Put shortly: as §2
The subject of assay [9] is Pseudomonas aeruginosa. Briefly: Antimicrobial activity against efflux pump-positive Pseudomonas aeruginosa PAO1 ATCC BAA-47 after 16 to 20 hrs by broth microdilution method. Put shortly:
as §1

Assay [10] relates to Escherichia coli. Put plainly: Selectivity ratio of MIC for efflux pump-positive Escherichia coli K-12 to MIC for TolC efflux-deficient Escherichia coli K-12.
Assay [11] concerns Pseudomonas aeruginosa. Put plainly: Selectivity ratio of MIC for efflux pump-positive Pseudomonas aeruginosa PAO1 ATCC BAA-47 to MIC for efflux pump mexAB-oprM-deficient Pseudomonas aeruginosa PAO1.
The test system of assay [12] is Acinetobacter baumannii. Briefly: Antimicrobial activity against Acinetobacter baumannii ATCC 19606 after 16 to 20 hrs by broth microdilution method. Put shortly:
as §1

Assay [13] has as its system Haemophilus influenzae. Put plainly: Antimicrobial activity against Haemophilus influenzae ATCC 10211 after 16 to 20 hrs by broth microdilution method. Put shortly:
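Broth microdilution per CLSI in Haemophilus Test Medium at 37 °C under 5% CO₂ for 16–20 h, seeded at 1×10^5 CFU/mL. Compound was added from DMSO stocks to 1% DMSO final. Growth was read as OD600. MIC (μg/ml) is the lowest concentration without apparent growth, averaged from at least 3 runs.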

For assay [14], the system named is Klebsiella pneumoniae. Briefly: Antimicrobial activity against Klebsiella pneumoniae ATCC 13882 after 16 to 20 hrs by broth microdilution method. Put shortly: as §1
Assay [15] deals with Pseudomonas aeruginosa. Put plainly: Ratio of MBX 1066 MIC to compound MIC for Pseudomonas aeruginosa PAO1 ATCC BAA-47 after 16 to 20 hrs by broth microdilution method.
Assay [16] has as its system Escherichia coli. Briefly: Ratio of MBX 1066 MIC to compound MIC for Escherichia coli K-12 after 16 to 20 hrs by broth microdilution method.

Regarding `O=C(O)C(F)(F)F.c1cc2cc(-c3ccc(-c4cc5ccc(C6=NCCN6)cc5[nH]4)cc3)[nH]c2cc1C1=NCCN1`, the MIC in assay [1] worked out at 0.16 µg/mL; in [2] it was 1.25 µg/mL; in assay [3], 1.25 µg/mL; in assay [4], 0.16 µg/mL; in assay [5], 0.16 µg/mL; in [6] it was 0.16 µg/mL. Moreover, the MIC in [7] is 0.16 µg/mL; in assay [8] it was 0.31 µg/mL; in assay [9] it was 7.5 µg/mL; in assay [12], greater than 80 µg/mL; in assay [13] it was 0.63 µg/mL; in assay [14], 0.31 µg/mL. The results for the Ratio in [10] and in assay [11] were 8 and 6, respectively.

In the case of `O=C(O)C(F)(F)F.c1cc2cc(-c3ccc(-c4cc5ccc(C6=NCCCN6)cc5[nH]4)cc3)[nH]c2cc1C1=NCCCN1`, the MIC worked out at 0.16 µg/mL in assay [1]; 0.16 µg/mL in assay [2]; 0.31 µg/mL in assay [3]; 0.08 µg/mL in assay [4]; 0.08 µg/mL in assay [5]; 0.08 µg/mL in [6]. For the same molecule, the MIC in assay [7] worked out at 0.08 µg/mL; in assay [8], 0.08 µg/mL; in assay [9], 0.31 µg/mL; in assay [12], 2.5 µg/mL; in assay [13] it was 0.31 µg/mL; in assay [14], 0.31 µg/mL. The Ratio is greater than 20 in assay [15] and 10 in assay [16].

For the molecule `CC(=O)O.c1cc2cc(-c3ccc(-c4cc5ccc(C6=NCCCN6)cc5[nH]4)nc3)[nH]c2cc1C1=NCCCN1`, the MIC was 0.16 µg/mL in [1]; 0.63 µg/mL in [2]; 2.5 µg/mL in assay [3]; 0.16 µg/mL in [4]; 0.16 µg/mL in assay [5]; 0.16 µg/mL in assay [6]. Besides, the MIC in assay [7] was found to be 0.63 µg/mL; in assay [8], 0.16 µg/mL; in assay [9] it was 2.5 µg/mL; in assay [12] it was 20 µg/mL; in assay [13], 2.5 µg/mL; in assay [14] it was 5 µg/mL.

`CC1CN=C(c2ccc3cc(-c4ccc(-c5cc6ccc(C7=NCC(C)CN7)cc6[nH]5)cc4)[nH]c3c2)NC1.O=C(O)C(F)(F)F` (stereo not drawn): the MIC in assay [1] was found to be 0.16 µg/mL; in assay [2], 0.31 µg/mL; in assay [3], 0.63 µg/mL; in [4] it was 0.08 µg/mL; in assay [5] it was 0.08 µg/mL; in [6] it was 0.08 µg/mL. Moreover, the MIC in assay [7] was found to be 0.16 µg/mL; in assay [8] it was 0.08 µg/mL; in [9], 0.63 µg/mL; in assay [12], 40 µg/mL; in [13] it was 1.25 µg/mL; in assay [14] it was 0.31 µg/mL.

Consider `CC1(C)CN=C(c2ccc3cc(-c4ccc(-c5cc6ccc(C7=NCC(C)(C)CN7)cc6[nH]5)cc4)[nH]c3c2)NC1.O=C(O)C(F)(F)F`, for which the MIC in assay [1] stood at 0.63 µg/mL; in [2], 0.63 µg/mL; in assay [3] it was 40 µg/mL; in assay [4], 0.63 µg/mL; in [5], 0.31 µg/mL; in assay [6] it was 0.31 µg/mL. Also, the MIC in assay [7] was 0.31 µg/mL; in [8], 0.31 µg/mL; in [9], 10 µg/mL; in assay [12] it was greater than 80 µg/mL; in [13], 2.5 µg/mL; in assay [14] it was 0.63 µg/mL.

As to `O=C(O)C(F)(F)F.OC1CN=C(c2ccc3cc(-c4ccc(-c5cc6ccc(C7=NCC(O)CN7)cc6[nH]5)cc4)[nH]c3c2)NC1` (stereo not drawn), the MIC in [1] came to 0.63 µg/mL; in assay [2], 1.25 µg/mL; in assay [3] it was 0.31 µg/mL; in assay [4], 0.63 µg/mL; in assay [5], 0.31 µg/mL; in [6] it was 0.31 µg/mL. Further, the MIC was 0.16 µg/mL in assay [7]; 0.16 µg/mL in [8]; 1.25 µg/mL in [9]; greater than 80 µg/mL in [12]; 1.25 µg/mL in assay [13]; 0.63 µg/mL in assay [14].

Consider `O=C(O)C(F)(F)F.c1cc2cc(-c3ccc(-c4cc5ccc(C6=NCCN6)cc5[nH]4)s3)[nH]c2cc1C1=NCCN1`, for which the MIC is 0.31 µg/mL in assay [1]; 0.63 µg/mL in assay [2]; 1.25 µg/mL in assay [3]; 1.25 µg/mL in [4]; 0.16 µg/mL in [5]; 0.31 µg/mL in assay [6]. Besides, the MIC was 1.25 µg/mL in assay [7]; 0.16 µg/mL in [8]; 10 µg/mL in [9]; 10 µg/mL in assay [12]; 0.63 µg/mL in [13]; 0.63 µg/mL in [14].
